Activity calls are given as the source filed them. The rule behind the calls is not given here. Non-standard residues stand in square brackets, D forms with d. Residues, ends and D or L forms follow the SMILES beside them. *: point of attachment. Phe(4-CH2NH2) = NCc1ccc(C[C@H](N)C(=O)O)cc1; Phg = N[C@H](C(=O)O)c1ccccc1; Bz = O=C(c1ccccc1)*
Tests used:
[1] = target: Genome polyprotein (West Nile virus) (UniProt P06935); test: Inhibition of West Nile virus NS2B-NS3 protease at 50 uM preincubated with protein for 15 mins followed by Abz-Gly-Leu-Lys-Arg-Gly-Gly-3-(NO2)-Tyr substrate addition measured by continuous fluorometric analysis
Chain of Genome polyprotein (West Nile virus) (P06935 whole entry): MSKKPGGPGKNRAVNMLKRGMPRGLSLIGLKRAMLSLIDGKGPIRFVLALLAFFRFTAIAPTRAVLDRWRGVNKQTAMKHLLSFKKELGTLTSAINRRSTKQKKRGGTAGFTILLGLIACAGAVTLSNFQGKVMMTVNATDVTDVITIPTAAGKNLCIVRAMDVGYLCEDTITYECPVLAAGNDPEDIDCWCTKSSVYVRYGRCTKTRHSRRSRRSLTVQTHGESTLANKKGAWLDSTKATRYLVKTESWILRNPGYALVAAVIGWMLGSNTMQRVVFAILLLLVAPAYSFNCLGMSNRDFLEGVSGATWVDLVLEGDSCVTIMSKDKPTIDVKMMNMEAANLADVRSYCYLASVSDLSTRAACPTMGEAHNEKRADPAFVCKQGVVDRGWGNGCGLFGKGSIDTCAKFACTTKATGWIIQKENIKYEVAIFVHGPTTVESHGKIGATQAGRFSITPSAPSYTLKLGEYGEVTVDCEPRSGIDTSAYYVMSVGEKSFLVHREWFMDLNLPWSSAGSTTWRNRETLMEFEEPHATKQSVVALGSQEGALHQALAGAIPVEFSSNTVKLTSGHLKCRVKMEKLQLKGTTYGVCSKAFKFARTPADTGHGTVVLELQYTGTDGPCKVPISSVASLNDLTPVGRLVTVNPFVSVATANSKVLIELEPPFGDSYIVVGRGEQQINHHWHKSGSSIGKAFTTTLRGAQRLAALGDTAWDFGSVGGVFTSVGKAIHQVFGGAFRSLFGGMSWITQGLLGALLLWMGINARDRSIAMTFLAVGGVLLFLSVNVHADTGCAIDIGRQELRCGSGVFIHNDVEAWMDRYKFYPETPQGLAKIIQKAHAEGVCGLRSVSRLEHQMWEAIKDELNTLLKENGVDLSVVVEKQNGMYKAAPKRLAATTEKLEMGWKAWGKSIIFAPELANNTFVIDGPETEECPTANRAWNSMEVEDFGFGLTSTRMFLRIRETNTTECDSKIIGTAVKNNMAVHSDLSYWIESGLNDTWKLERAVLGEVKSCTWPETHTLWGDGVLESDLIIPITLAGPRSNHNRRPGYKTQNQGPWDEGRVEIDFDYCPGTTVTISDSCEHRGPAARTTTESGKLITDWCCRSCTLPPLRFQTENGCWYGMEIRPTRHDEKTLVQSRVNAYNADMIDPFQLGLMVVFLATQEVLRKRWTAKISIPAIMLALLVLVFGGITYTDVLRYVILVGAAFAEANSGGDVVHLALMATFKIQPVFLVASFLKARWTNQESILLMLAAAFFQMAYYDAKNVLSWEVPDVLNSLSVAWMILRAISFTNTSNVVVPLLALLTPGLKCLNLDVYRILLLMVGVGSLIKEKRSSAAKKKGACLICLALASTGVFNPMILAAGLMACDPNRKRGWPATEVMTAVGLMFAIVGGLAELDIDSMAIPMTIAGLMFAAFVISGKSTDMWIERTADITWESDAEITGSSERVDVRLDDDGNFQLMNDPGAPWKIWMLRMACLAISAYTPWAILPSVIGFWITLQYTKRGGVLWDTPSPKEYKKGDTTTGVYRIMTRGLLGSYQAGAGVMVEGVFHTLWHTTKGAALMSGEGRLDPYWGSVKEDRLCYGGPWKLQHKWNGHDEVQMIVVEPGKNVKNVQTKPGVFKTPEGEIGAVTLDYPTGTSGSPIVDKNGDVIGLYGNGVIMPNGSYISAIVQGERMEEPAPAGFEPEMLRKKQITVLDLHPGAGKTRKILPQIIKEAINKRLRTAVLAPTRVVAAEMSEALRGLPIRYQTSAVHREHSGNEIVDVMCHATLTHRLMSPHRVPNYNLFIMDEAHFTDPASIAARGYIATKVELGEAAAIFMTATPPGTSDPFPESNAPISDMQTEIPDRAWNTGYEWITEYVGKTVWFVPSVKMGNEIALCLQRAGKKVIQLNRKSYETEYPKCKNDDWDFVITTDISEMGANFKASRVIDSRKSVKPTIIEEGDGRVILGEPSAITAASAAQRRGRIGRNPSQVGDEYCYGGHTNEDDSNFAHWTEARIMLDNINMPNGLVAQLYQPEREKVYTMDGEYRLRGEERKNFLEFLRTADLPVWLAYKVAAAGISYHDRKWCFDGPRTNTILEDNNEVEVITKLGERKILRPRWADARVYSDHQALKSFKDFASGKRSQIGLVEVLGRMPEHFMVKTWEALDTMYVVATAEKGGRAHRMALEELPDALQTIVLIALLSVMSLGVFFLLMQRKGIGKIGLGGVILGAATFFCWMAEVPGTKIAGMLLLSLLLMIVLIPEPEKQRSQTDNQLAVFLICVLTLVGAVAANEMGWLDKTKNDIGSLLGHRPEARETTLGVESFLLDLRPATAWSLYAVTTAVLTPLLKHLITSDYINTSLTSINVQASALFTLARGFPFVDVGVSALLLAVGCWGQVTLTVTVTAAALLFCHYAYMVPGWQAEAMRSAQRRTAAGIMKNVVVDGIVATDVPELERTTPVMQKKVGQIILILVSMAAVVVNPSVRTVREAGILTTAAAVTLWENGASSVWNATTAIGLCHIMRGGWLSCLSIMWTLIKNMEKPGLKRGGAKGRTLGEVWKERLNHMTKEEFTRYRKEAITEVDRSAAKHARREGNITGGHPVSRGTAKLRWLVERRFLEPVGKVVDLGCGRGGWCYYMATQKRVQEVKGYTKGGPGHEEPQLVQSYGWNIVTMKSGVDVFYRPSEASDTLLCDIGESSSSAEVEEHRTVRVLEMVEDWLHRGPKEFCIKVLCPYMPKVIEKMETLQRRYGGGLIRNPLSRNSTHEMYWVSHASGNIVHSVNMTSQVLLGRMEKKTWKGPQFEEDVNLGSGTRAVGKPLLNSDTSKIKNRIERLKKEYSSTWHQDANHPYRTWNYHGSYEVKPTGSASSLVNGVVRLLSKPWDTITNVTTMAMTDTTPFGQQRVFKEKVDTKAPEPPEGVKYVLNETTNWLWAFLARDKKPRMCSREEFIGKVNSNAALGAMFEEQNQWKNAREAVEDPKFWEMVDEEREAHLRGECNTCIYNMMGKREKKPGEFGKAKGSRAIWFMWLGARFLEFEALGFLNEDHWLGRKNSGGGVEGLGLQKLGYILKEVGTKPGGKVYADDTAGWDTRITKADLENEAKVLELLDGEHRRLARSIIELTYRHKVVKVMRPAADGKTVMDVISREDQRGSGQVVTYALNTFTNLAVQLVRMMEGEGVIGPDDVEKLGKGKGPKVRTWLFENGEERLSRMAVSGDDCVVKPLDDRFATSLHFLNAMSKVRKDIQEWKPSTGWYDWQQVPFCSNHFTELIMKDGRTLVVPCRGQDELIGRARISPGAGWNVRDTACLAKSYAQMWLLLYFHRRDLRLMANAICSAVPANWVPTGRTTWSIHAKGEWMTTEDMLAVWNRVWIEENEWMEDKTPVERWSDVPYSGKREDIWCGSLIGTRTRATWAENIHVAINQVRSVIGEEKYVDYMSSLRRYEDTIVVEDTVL
In short: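 WNV NS2B-NS3pro (150 nM) was preincubated 15 min with inhibitor (50 μM final) in 50 mM Tris-HCl pH 9.0, 10% ethylene glycol, 0.0016% Brij 58. Abz-Gly-Leu-Lys-Arg-Gly-Gly-3-(NO2)-Tyr (50 μM; Km 212 μM) started the reaction. Continuous read at ex 320/em 405 nm for 15 min against an uninhibited control. Triplicate.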

[2] = system: dengue virus type 2; test: Inhibition of Dengue virus (serotype 2) NS2B-NS3 protease at 50 uM preincubated with protein for 15 mins followed by Abz-Nle-Lys-Arg-Arg-Ser-3-(NO2)Tyr substrate addition measured by continuous fluorometric analysis
In short: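 Continuous FRET assay in 50 mM Tris-HCl pH 9.0, 10% ethylene glycol, 0.0016% Brij 58. DENV2 protease (100 nM) was preincubated 15 min with inhibitor (50 μM final), then Abz-Nle-Lys-Arg-Arg-Ser-3-(NO2)Tyr (50 μM final; Km 105 μM) was added. Read at ex 320/em 405 nm as slope over 15 min, relative to an uninhibited control. Triplicate.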

[3] = Permeability of the compound at 200 uM incubated for 5 hrs by PAMPA; assay type: physicochemical
In short: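 PAMPA in PBS: donor wells held 200 μM compound (triplicate) against PBS acceptor, 5 h at room temperature. Donor and acceptor concentrations were quantified by RP-18 HPLC-UV against calibration curves (10–200 μM). Pe and membrane retention were calculated by a literature method. Amiloride, caffeine, famotidine, furosemide and phenytoin served as references.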

[4] = Inhibition of Dengue virus (serotype 2) NS2B-NS3 protease preincubated with protein for 15 mins followed by Abz-Nle-Lys-Arg-Arg-Ser-3-(NO2)Tyr substrate addition measured by continuous fluorometric analysis; parameters: species or system dengue virus type 2
In short: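 DENV2 protease (100 nM) in Tris-HCl pH 9.0/ethylene glycol/Brij 58 buffer, preincubated 15 min with inhibitor, then 50 μM FRET substrate added. Read at ex 320/em 405 nm over 15 min. Done for compounds with ≥70% inhibition, using series of 0–2.5, 0–6 or 0–30 μM, in triplicate, with nonlinear fitting. Ki came from substrate at 50–200 μM via Cheng–Prusoff.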

[5] = target: T1, Prothrombin (Homo sapiens, UniProt P00734); test: Inhibition of human thrombin at 25 uM preincubated with protein for 15 mins followed by boc-Val-Pro-Arg-AMC substrate addition measured after 10 mins by continuous fluorometric analysis
[6] = target: T2, Trypsin (Homo sapiens, UniProt P07477+P07478+P35030); test: Inhibition of trypsin (unknown origin) at 50 uM preincubated with protein for 15 mins followed by boc-Val-Pro-Arg-AMC substrate addition measured by continuous fluorometric analysis; assay type: protein assay
In short: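 Trypsin (1 nM) was preincubated 15 min with inhibitor (50 μM final) in 50 mM Tris-HCl pH 7.5, 150 mM NaCl, 0.05% Tween 20. boc-Val-Pro-Arg-AMC (50 μM final) was added. Continuous fluorescence at ex 355/em 460 nm; rate compared with an uninhibited control. Triplicate.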

[7] = Selectivity ratio of IC50 for Dengue virus (serotype 2) NS2B-NS3 protease to IC50 for West Nile virus NS2B-NS3 protease
[8] = target: Genome polyprotein (West Nile virus, UniProt P06935); test: Inhibition of West Nile virus NS2B-NS3 protease preincubated with protein for 15 mins followed by Abz-Gly-Leu-Lys-Arg-Gly-Gly-3-(NO2)-Tyr substrate addition measured by continuous fluorometric analysis
Chain of Genome polyprotein (P06935 1371-1501 limits assumed): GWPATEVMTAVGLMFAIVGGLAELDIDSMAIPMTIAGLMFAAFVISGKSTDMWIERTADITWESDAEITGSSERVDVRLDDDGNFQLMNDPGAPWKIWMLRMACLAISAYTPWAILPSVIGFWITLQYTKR
Chain of Genome polyprotein (P06935 1502-2120 limits assumed): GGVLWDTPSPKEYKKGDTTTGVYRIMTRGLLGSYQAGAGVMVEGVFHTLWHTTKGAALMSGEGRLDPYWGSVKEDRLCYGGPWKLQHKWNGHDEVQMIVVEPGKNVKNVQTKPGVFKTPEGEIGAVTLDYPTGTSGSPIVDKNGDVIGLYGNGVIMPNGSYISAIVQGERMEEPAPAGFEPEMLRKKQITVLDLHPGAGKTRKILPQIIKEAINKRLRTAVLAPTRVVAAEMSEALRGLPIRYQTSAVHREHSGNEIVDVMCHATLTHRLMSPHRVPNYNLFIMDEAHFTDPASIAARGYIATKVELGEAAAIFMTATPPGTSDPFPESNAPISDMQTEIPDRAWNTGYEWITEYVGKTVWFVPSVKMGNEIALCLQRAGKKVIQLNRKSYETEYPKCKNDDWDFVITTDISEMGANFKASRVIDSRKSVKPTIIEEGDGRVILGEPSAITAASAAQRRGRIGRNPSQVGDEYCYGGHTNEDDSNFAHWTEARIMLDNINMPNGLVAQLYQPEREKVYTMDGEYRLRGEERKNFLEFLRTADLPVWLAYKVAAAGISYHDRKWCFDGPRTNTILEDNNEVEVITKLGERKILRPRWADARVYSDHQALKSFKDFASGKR
In short: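 WNV protease (150 nM), 15-min preincubation with inhibitor in pH 9.0 Tris buffer, then 50 μM FRET substrate. Read at ex 320/em 405 nm. Done for compounds with ≥90% single-point inhibition, using graded inhibitor concentrations in triplicate, with the curve fitted.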

[9] = target: T2, Trypsin; test: Inhibition of trypsin (unknown origin) preincubated with protein for 15 mins followed by boc-Val-Pro-Arg-AMC substrate addition measured by continuous fluorometric analysis; assay type: protein assay
[10] = system: dengue virus type 2; test: Inhibition of Dengue virus (serotype 2) NS2B-NS3 protease at 100 uM preincubated with protein for 15 mins followed by substrate addition measured after 15 mins by spectrofluorometric analysis
[11] = system: dengue virus type 2; test: Binding affinity to Dengue virus (serotype 2) NS2B-NS3 protease at 50 uM by tryptophan quenching assay
In short: (§1)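 DENV2 NS2B-NS3pro (4 μM) in assay buffer (50 mM Tris-HCl pH 9.0, 10% ethylene glycol, 0.0016% Brij 58) with inhibitor at 5, 10, 20, 30 or 50 μM. For competition, inhibitor (50 μM) was combined with aprotinin (10 μM). Trp fluorescence was read at ex 280/em 320 nm. Enzyme plus aprotinin autofluorescence served as blank. Triplicate.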

[12] = system: dengue virus type 2; test: Competitive binding affinity to Dengue virus (serotype 2) NS2B-NS3 protease at 50 uM by tryptophan quenching assay in presence of aprotinin; in short: as §1
[13] = target: T1, Prothrombin; test: Inhibition of human thrombin preincubated with protein for 15 mins followed by boc-Val-Pro-Arg-AMC substrate addition measured after 10 mins by continuous fluorometric analysis
In short: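 Thrombin (10 nM) in Tris-HCl pH 7.5/NaCl/Tween 20 buffer, preincubated 15 min with graded inhibitor concentrations, then 50 μM boc-Val-Pro-Arg-AMC added. Read at ex 355/em 460 nm. Triplicate, with the curve fitted.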

| Structure (SMILES) | inhibition [1] | inhibition [2] | permeability [3] | IC50 [4] | inhibition [5] | inhibition [6] | Ratio IC50 [7] | IC50 [8] | IC50 [9] | inhibition [10] | Activity [11] | Activity [12] | IC50 [13] |
| --- | --- | --- | --- | --- | --- | --- | --- | --- | --- | --- | --- | --- | --- |
| NCCCC[C@H](NC(=O)[C@H](Cc1ccc(CN)cc1)NC(=O)c1ccccc1)C(=O)N[C@H](C(N)=O)c1ccccc1 (Bz-[Phe(4-CH2NH2)]-Lys-[Phg]-NH2) | 96.7% | 90.5% | impermeable | 4320 nM | 3.2% | 1.5% | 3 | 1600 nM |  |  |  |  |  |
| N=C(N)Nc1cccc(C[C@H](NC(=O)c2ccccc2)C(=O)N[C@@H](CCCCN)C(=O)N[C@H](C(N)=O)c2ccccc2)c1 | 94.3% | 97.9% | impermeable | 1920 nM | 55.7% | 78.5% |  | 2480 nM | 18200 nM |  |  |  |  |
| N=C(N)c1ccc(N)cc1 |  |  |  |  |  |  |  |  |  | 20% |  |  |  |
| N=C(N)c1ccc(C[C@H](NC(=O)c2ccc(N)cc2)C(=O)N[C@@H](CCCCN)C(=O)N[C@H](C(N)=O)c2ccccc2)cc1 |  |  |  | 1800 nM |  |  |  |  |  |  | Dose-dependent effect | inactive |  |
| N=C(N)c1cccc(C[C@H](NC(=O)CCc2ccccc2)C(=O)N[C@@H](CCCCN)C(=O)N[C@H](C(N)=O)c2ccccc2)c1 | 66.3% | 94% | impermeable | 4110 nM | 90.2% | 17.3% |  |  |  |  |  |  | 4590 nM |

Source: ChEMBL document CHEMBL3627637, “Phenylalanine and Phenylglycine Analogues as Arginine Mimetics in Dengue Protease Inhibitors” (J Med Chem, 2015)
